ChEMBL document CHEMBL1140844, “2-[(3-Methoxyphenylethyl)phenoxy]-based ABCB1 inhibitors: effect of different basic side-chains on their biological properties” (J Med Chem, 2008)

Columns and labels:
[1] = target: T1, 5-hydroxytryptamine receptor 1A (Homo sapiens, UniProt P08908); experiment: Displacement of [3H]8-OH-DPAT from human cloned 5-HT1A receptor expressed in human HeLa cells; assay type: cell-based
T1 sequence (P08908 whole entry): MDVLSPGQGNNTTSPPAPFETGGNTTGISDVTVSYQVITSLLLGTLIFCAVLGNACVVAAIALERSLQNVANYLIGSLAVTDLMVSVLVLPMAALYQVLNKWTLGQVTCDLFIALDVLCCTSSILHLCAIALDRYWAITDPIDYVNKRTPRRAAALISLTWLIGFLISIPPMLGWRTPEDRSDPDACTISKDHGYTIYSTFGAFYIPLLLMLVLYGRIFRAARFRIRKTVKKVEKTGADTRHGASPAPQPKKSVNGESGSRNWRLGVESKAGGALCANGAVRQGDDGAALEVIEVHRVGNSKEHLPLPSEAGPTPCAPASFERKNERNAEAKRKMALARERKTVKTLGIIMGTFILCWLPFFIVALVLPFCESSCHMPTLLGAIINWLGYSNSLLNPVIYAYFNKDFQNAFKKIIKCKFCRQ
Method in brief: (§1)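 Compounds at 0.1 nM–10 µM in 50 mM Tris-HCl pH 7.4, 5 mM MgSO4, 120 min at 37 °C. Filtered on PEI-soaked GF/C. Nonspecific binding with 10 µM 8-OH-DPAT. […] Mean of three experiments, triplicate samples.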

D(2) dopamine receptor [2] = target: T2, D(2) dopamine receptor (Homo sapiens, UniProt P14416); experiment: Displacement of [3H]spiroperidol from human cloned dopaminergic D2 receptor expressed in rat C6 cells; assay type: cell-based
T2 sequence (P14416 whole entry): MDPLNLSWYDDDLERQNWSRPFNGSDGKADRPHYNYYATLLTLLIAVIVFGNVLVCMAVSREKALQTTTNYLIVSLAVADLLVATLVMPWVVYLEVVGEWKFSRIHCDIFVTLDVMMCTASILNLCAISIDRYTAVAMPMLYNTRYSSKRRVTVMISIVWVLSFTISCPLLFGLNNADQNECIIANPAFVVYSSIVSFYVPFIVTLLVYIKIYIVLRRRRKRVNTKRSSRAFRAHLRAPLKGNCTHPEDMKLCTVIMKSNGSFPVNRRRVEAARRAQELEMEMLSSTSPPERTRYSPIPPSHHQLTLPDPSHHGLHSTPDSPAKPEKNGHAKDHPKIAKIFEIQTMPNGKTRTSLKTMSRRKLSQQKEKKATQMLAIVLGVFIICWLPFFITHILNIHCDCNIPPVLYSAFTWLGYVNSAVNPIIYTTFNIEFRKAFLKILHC

Caco-2 = experiment: Ratio of apparent permeability from basolateral to apical over apical to basolateral side of human Caco-2 cells after 120 mins by UV-visible spectroscopy; settings: caco-2, 2 h
[3] = target: T3, ATP-dependent translocase ABCB1 (Homo sapiens, UniProt P08183); experiment: Inhibition of ABCB1-mediated [3H]vinblastine transportation in human Caco-2 cells; assay type: cell-based
T3 sequence (P08183 whole entry): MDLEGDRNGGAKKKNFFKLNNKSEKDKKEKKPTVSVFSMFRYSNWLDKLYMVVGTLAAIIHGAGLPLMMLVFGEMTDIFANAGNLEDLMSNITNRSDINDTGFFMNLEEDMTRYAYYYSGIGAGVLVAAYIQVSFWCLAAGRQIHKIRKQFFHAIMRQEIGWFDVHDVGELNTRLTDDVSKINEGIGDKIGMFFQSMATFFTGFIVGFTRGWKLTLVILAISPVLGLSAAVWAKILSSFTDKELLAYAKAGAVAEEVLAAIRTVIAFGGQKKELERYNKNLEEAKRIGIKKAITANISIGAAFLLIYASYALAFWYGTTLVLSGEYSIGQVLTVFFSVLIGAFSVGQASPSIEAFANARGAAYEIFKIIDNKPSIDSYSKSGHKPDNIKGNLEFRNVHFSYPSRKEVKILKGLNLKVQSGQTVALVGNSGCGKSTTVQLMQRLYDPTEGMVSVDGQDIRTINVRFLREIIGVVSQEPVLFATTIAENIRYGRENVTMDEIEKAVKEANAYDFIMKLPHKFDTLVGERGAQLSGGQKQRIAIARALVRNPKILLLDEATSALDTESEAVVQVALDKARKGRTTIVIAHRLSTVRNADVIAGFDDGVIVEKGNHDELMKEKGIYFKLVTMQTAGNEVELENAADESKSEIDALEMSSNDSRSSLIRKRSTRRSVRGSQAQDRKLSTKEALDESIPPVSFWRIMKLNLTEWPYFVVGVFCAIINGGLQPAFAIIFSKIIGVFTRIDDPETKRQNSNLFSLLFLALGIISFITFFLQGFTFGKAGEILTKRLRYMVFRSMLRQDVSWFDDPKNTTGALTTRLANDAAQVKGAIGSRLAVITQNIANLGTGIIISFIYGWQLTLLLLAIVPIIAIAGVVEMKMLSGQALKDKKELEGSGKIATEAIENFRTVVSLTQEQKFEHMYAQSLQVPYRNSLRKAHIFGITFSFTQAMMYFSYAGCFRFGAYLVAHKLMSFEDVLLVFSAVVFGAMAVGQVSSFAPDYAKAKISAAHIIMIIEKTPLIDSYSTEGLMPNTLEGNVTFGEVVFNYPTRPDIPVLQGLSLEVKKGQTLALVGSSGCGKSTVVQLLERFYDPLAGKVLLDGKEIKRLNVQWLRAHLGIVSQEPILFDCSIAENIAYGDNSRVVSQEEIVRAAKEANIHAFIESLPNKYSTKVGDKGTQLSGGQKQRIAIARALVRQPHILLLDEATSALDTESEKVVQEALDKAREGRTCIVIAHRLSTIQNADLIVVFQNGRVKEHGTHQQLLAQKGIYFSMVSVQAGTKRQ
Method in brief: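 Caco-2 monolayers grown 21 days (TEER >800 Ω × cm²). 20 nM [3H]vinblastine added to the basolateral side with or without compound (200 nM–400 µM) for 120 min at 37 °C. Appearance on the apical side measured by scintillation counting. IC50 from nonlinear fit. Mean of three experiments, triplicate samples.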

[4] = target: T3, ATP-dependent translocase ABCB1; experiment: Inhibition of ABCB1 in human Caco-2 cells assessed as ATPase activation at 100 uM after 2 hrs; assay type: cell-based; settings: caco-2, 2 h
Method in brief: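 Caco-2 cells seeded at 2 × 10⁴ cells/well and held overnight at 37 °C, 5% CO2. Exposed to compound in complete medium for 2 h at 37 °C. Cells then lysed and ATP read by luciferase luminescence after 10 min dark adaptation. Tested at 100 µM; a positive response is reported as a percentage.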

[5] = target: T4, Broad substrate specificity ATP-binding cassette transporter ABCG2 (Homo sapiens, UniProt Q9UNQ0); experiment: Inhibition of ABCG2
T4 sequence (Q9UNQ0 whole entry): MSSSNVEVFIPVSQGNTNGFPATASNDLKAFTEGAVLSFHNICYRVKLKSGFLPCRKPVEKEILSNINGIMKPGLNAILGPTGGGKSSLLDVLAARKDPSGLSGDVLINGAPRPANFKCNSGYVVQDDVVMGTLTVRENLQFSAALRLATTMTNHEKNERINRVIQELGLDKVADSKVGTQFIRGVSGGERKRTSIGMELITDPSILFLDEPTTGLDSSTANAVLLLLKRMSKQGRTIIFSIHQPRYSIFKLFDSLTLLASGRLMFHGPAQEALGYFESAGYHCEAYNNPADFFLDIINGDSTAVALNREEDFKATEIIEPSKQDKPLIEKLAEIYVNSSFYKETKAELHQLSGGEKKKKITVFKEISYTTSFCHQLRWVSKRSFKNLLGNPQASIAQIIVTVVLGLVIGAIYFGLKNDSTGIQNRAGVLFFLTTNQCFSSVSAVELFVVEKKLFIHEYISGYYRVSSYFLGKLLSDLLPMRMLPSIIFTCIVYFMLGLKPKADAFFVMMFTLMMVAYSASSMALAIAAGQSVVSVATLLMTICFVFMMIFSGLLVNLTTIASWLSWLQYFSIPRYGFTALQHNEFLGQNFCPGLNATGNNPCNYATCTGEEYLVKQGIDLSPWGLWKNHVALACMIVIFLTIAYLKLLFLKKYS

D(2) dopamine receptor [6] = target: T2, D(2) dopamine receptor; experiment: Displacement of [3H]spiroperidol from human cloned dopaminergic D2 receptor expressed in rat C6 cells at 10 uM; assay type: cell-based
Method in brief: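 Buffer was 50 mM Tris, 10 mM MgCl2, 1 mM EDTA, pH 7.4. Incubated 60 min at 27 °C, then filtered on PEI-soaked GF/C. Nonspecific binding with 10 µM haloperidol.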

ABCB1 = ABCB1 (Homo sapiens, UniProt P08183); experiment: Activation of ABCB1 in human Caco-2 cells assessed as ATPase activation at 100 uM after 2 hrs
Sequence of ABCB1 (P08183 whole entry): as the sequence (P08183 whole entry) above

[7] = target: T5, 5-hydroxytryptamine receptor 1A (Homo sapiens) (UniProt P08908); experiment: Displacement of [3H]8-OH-DPAT from human cloned 5-HT1A receptor expressed in human HeLa cells at 10 uM; assay type: cell-based; method in brief: as §1
T5 sequence (whole entry): T1 sequence (P08908 whole entry)

[8] = target: T3, ATP-dependent translocase ABCB1; experiment: Inhibition of ABCB1 transfected in MDCK cells assessed as increase in calcein-AM accumulation; assay type: cell-based
[9] = target: T3, ATP-dependent translocase ABCB1; experiment: Inhibition of ABCB1

| SMILES | Ki [1] [nM] | Ki (D(2) dopamine receptor [2]) [nM] | Ratio (Caco-2) | IC50 [3] [nM] | Activity [4] | IC50 [5] [nM] | IC50 [9] [nM] | inhibition (D(2) dopamine receptor [6]) [%] | activation at 2 h, 100 µM (ABCB1) [%] | inhibition [7] [%] | IC50 [8] [nM] |
| --- | --- | --- | --- | --- | --- | --- | --- | --- | --- | --- | --- |
| COc1cccc(CCc2ccccc2OCCCN2CCN(c3ncccn3)CC2)c1 | 331 | 20 | 131 | 1200 | Not Active |  |  |  |  |  |  |
| COc1cccc(CCc2ccccc2OCc2cccc(OC)c2OC)c1 |  |  |  |  |  | 120000 |  |  |  |  |  |
| COc1cccc(CCc2ccccc2OCCCCN2CCN(c3cccc(Cl)c3)CC2)c1 | 1310 | > 1000 | 5.1 | 1800 | Not Active |  |  | 35 |  |  |  |
| COc1cccc(CCc2ccccc2OCCCCCN2CCN(c3ccccc3OC)CC2)c1 | > 5000 | > 1000 | 5.2 | 1270 |  |  |  | 35 | 15 | 14 |  |
| COc1cccc(CCc2ccccc2OCCCCCN2CCc3ccccc3C2)c1 | > 5000 | > 1000 | 7.3 | 3170 | Not Active |  |  | 16 |  | 15 |  |
| COc1cccc(CCc2ccccc2OCCCN2CCN(C)CC2)c1 | > 5000 | 565 | 4.7 | 2500 | Not Active |  |  |  |  | 40 |  |
| COc1cccc(CCc2ccccc2OCCCCCN2CCN(c3ncccn3)CC2)c1 | > 5000 | > 1000 | 7.1 | 1720 | Not Active |  |  | 24 |  | 38 |  |
| COc1cccc(CCc2ccccc2OCCCCCN2CCc3cc(OC)c(OC)cc3C2)c1 | > 5000 | > 1000 | 4.9 | 350 |  |  |  | 18 | 20 | 22 | 110 |
| COc1cccc(CCc2ccccc2OCCCN2CCc3cc(OC)c(OC)cc3C2)c1 | > 5000 | > 1000 | 4.3 | 140 | Not Active |  |  | 35 |  | 36 | 90 |
| COc1cccc(CCc2ccccc2OCCCCN2CCN(C)CC2)c1 | > 5000 | > 1000 | 6.3 | 150 | Not Active |  |  | 14 |  | 38 | 4780 |
| COc1cccc(CCc2ccccc2OCCCCCN2CCN(C)CC2)c1 | > 5000 | > 1000 | 2.5 | 6820 | Not Active |  |  | 26 |  | 24 |  |
| COc1cccc(CCc2ccccc2OCCN2CCc3cc(OC)c(OC)cc3C2)c1 | > 5000 | > 1000 | 6.4 | 750 |  |  |  | 12 | 55 | 26 | 780 |
| COc1cccc(CCc2ccccc2OCCCCCN2CCN(c3ccc(F)cc3)CC2)c1 | > 5000 | 847 |  |  |  |  |  |  | 40 | 27 |  |
| COc1cccc(CCc2ccccc2OCCCCN2CCN(c3ccc(F)cc3)CC2)c1 | > 5000 | 1320 |  |  |  |  |  |  | 25 | 47 |  |
| COc1cccc(CCc2ccccc2OCCCCN2CCc3cc(OC)c(OC)cc3C2)c1 | > 5000 | > 1000 | 5.8 | 190 | Not Active |  |  | 40 |  | 18 | 160 |
| COc1cccc(CCc2ccccc2OCCCCCN2CCN(c3cccc(Cl)c3)CC2)c1 | > 5000 | > 1000 |  |  | Not Active |  |  | 25 |  | 14 |  |
| COc1cccc(CCc2ccccc2OCCN2CCN(C)CC2)c1 | > 5000 | 178 | 6.8 | 800 | Not Active |  |  |  |  | 48 | 7760 |
| COc1cccc(CCc2ccccc2OCCN2CCN(c3ccc(F)cc3)CC2)c1 | 783 | > 1000 | 2.2 | 10000 |  |  |  | 38 | 10 |  |  |
| COc1cccc(CCc2ccccc2OCCCCN2CCc3ccccc3C2)c1 | 1330 | > 1000 |  |  | Not Active |  |  | 48 |  |  |  |

Continued, in another order:

| Ki [1] [nM] | Ki (D(2) dopamine receptor [2]) [nM] | Ratio (Caco-2) | IC50 [3] [nM] | Activity [4] | IC50 [5] [nM] | IC50 [9] [nM] | SMILES | inhibition (D(2) dopamine receptor [6]) [%] | activation at 2 h, 100 µM (ABCB1) [%] | inhibition [7] [%] | IC50 [8] [nM] |
| --- | --- | --- | --- | --- | --- | --- | --- | --- | --- | --- | --- |
| 2870 | 1410 | 4.4 | 6500 | Not Active |  |  | COc1cccc(CCc2ccccc2OCCCN2CCN(c3cccc(C(F)(F)F)c3)CC2)c1 |  |  |  |  |
| 686 | > 1000 | 3.6 | 3200 | Not Active |  |  | COc1cccc(CCc2ccccc2OCCN2CCN(c3cccc(Cl)c3)CC2)c1 | 43 |  |  |  |
| 1410 | > 1000 | 2.6 | 40000 | Not Active |  |  | COc1cccc(CCc2ccccc2OCCN2CCN(c3cccc(C(F)(F)F)c3)CC2)c1 | 31 |  |  |  |
| 756 | 6.3 | 8.1 | 14000 |  |  |  | COc1cccc(CCc2ccccc2OCCCN2CCN(c3ccccc3OC)CC2)c1 |  | 20 |  |  |
| 1310 | > 1000 | 7.2 | 12000 | Not Active |  |  | COc1cccc(CCc2ccccc2OCCN2CCc3ccccc3C2)c1 | 35 |  |  |  |
| 800 | 655 |  |  |  |  |  | COc1cccc(CCc2ccccc2OCCCN2CCN(c3ccc(F)cc3)CC2)c1 |  | 38 |  |  |
| 1090 | 67 | 3.9 | 5800 |  |  |  | COc1cccc(CCc2ccccc2OCCCCN2CCN(c3ccccc3OC)CC2)c1 |  | 54 |  |  |
| 1240 | 427 | 6.8 | 25000 |  |  |  | COc1cccc(CCc2ccccc2OCCN2CCN(c3ccccc3OC)CC2)c1 |  | 10 |  |  |
| 1130 | 298 | 6.8 | 2500 | Not Active |  |  | COc1cccc(CCc2ccccc2OCCCN2CCN(c3cccc(Cl)c3)CC2)c1 |  |  |  |  |
|  |  |  |  |  | 150000 | 650 | COc1cccc(CCc2ccccc2OCc2ccc(OC)c(OC)c2)c1 |  |  |  |  |
| 1120 | 114 | 6.3 | 500 | Not Active |  |  | COc1cccc(CCc2ccccc2OCCCN2CCc3ccccc3C2)c1 |  |  |  | 1140 |
| 656 | 629 |  |  | Not Active |  |  | COc1cccc(CCc2ccccc2OCCN2CCN(c3ncccn3)CC2)c1 |  |  |  |  |
|  |  |  |  | Not Active |  |  | COc1cc2c(cc1OC)CN(CCc1ccc(NC(=O)c3cccc4c(=O)c5cccc(OC)c5[nH]c34)cc1)CC2 |  |  |  |  |
